CDK5 inh: CDK5/p35 (human) kinase inhibition | Q00535+Q15078 | Recombinant CDK5/p35, ADP-Glo luminescence, 60 min | inhibition, % at 10 µM | actives 0.01% (n = 330,000);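 active = highest replicate inhibition of at least 50% and at least 75% of replicates reaching 50%; inconclusive = only one of the two criteria met; inactive = both criteria failed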;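 note: plate controls were DMSO neutral control for no effect and GW8510 at 10 µM for full effect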
Target sequence (Q00535 whole entry, looked up): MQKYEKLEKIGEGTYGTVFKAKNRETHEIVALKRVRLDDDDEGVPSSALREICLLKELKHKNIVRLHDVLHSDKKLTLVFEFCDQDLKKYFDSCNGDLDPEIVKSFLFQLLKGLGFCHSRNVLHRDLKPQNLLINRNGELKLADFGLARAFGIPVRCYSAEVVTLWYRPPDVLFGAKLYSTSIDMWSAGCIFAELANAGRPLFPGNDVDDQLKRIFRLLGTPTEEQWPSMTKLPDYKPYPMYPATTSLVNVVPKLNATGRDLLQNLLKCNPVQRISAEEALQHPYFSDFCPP
Target sequence (Q15078 whole entry, looked up): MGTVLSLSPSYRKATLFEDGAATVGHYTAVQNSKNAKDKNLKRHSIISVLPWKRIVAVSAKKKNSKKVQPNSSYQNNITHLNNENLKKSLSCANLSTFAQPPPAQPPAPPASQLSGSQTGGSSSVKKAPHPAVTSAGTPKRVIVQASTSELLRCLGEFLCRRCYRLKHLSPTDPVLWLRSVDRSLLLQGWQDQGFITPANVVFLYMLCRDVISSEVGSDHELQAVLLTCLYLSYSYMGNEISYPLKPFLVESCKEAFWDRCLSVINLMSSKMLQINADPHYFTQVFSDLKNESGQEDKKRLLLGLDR
SR-BI uptake up: activators of SR-BI mediated HDL lipid uptake. CHO ldlA[mSR-BI] cells, DiI-HDL uptake fluorescence, 3 h; 100 = double the neutral-control signal. activation, % at 12.5 µM. actives 0.096% (n = 320,000);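 active = mean replicate activation of at least 60% and every replicate at or above 60%; inconclusive = mean or all-replicate condition met, but not both; inactive = mean below 60% and not all replicates reaching 60%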;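 note: 0% = median plate neutral-control signal and 100% = twice that signal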
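Test system: SR-BI-overexpressing, LDLR-lacking CHO cells; Medium: Ham's F12 with 0.5% BSA, HEPES 25 mM, pH 7.4; Schedule: 3 h, 37 °C; Technique: bottom-read fluorescence, 550/595 nm.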
SR-BI DiI inh: blocks mouse SR-BI lipid uptake from DiI-HDL. AID 488896. Q61009. inhibition, % at 12.5 µM. actives 0.96% (n = 320,000). ldlA[mSR-BI] CHO cells, DiI-HDL uptake fluorescence, 3 h;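 active = mean replicate inhibition of at least 70% and a set share of replicates each scoring 70 or more; inconclusive = meets just one of the two criteria; inactive = fails both criteria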;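 note: 0% = median of neutral control wells and 100% = median of positive control wells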
dFosB act-1: mouse delta FosB homodimer activation | actives 0.99% (n = 340,000) | AID 493131 | activation, % at 25 µM | purified delta FosB, TAMRA-CDK5 oligo fluorescence polarization; percent of positive-control signal above neutral wells;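 active = mean activation above about 17%, with every replicate also reaching it, limit read from the data, passing the limit was not always enough; inconclusive = only one of the two conditions met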
dFosB act-2: enhances mouse delta FosB homodimer binding to DNA; 2,400 tested, under 10 active; purified delta FosB, TAMRA-CDK5 oligo fluorescence polarization; normalised: neutral wells 0, positive control 100; shares compounds with dFosB act-1; activation, % at 24.9 µM;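 active = highest replicate activation at or above 34% and every replicate reaching that threshold; inconclusive = meets only one of the two criteria; inactive = meets neither criterion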;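 note: higher polarization means more probe DNA bound by delta FosB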
An asterisk follows results filed as active; ? = inconclusive; · = no result shown. An excerpt weighted towards active compounds, which were near 2% of everything screened.

SMILES	CDK5 inh	SR-BI uptake up	SR-BI DiI inh	dFosB act-1	dFosB act-2
COC(=O)CCNC(=O)c1nn(Cc2ccccc2)c(=O)c2ccccc12	-0.7	·	·	1.6	·
COc1cc(-c2cc(C(=O)Nc3cccc(C(C)=O)c3)c3ccccc3n2)cc(OC)c1OC	-1.0	-84.5	84.5*	28.1*	2.2
Cc1c(C(=O)NNC(=O)Nc2ccc([N+](=O)[O-])cc2)oc2ccccc12	-3.9	18.0	-18.0	66.6*	1.4
CN(C)CCCN(C(=O)c1cc(Cl)sc1Cl)c1nc2cc3c(cc2s1)OCO3	-0.5	-11.7	11.7	12.4	·
CC(=O)NC(Cc1ccccc1F)C(=O)NC1CCN(C(=O)NCc2ccccc2)CC1 (stereo not drawn)	-5.2	-2.7	2.7	3.5	·
Cc1cnc(NC(=O)c2cc3c(C)nn(Cc4ccccc4Cl)c3s2)s1	1.4	-52.3	52.3	30.4*	7.1
Cc1ccc(NC(=O)Cn2c(=O)n(CCCCC(=O)NCc3ccco3)c(=O)c3ccccc32)cc1	1.4	-40.4	40.4	30.6*	4.0
C=CCNC(=O)C1CCN(S(=O)(=O)c2cccs2)CC1	-2.3	12.5	-12.5	-5.4	·
CCN(CC(=O)Nc1c(F)cccc1F)C(=O)Cn1[nH]c(=O)c2ccccc2c1=O	-0.6	13.1	-13.1	2.4	·
O=C1CC(C(=O)Nc2ccc(F)cc2)S/C(=N\N=C\c2ccco2)N1 (stereo not drawn)	0.4	0.4	-0.4	32.7*	2.9
CCC(=O)Nc1ccc(NC(=O)c2oc3ccccc3c2C)cc1	-0.5	-46.7	46.7	4.2	·
NS(=O)(=O)c1ccc(CCNC(=O)c2ccc(Cn3c(=O)[nH]c4ccccc4c3=O)cc2)cc1	0.3	3.0	-3.0	34.1*	-9.8
O=C(Nc1ccc(Br)cc1)c1cccc(N2C(=O)C3C4CCC(C4)C3C2=O)c1 (stereo not drawn)	-1.5	-10.1	10.1	20.2*	5.6
Cc1ccc(CNC(=O)CCCn2c(=O)c3ccccc3n(CC(=O)NC3CCCC3)c2=O)cc1	-1.4	-7.7	7.7	27.0*	-2.5
CN(C(=O)COC(=O)c1ccc(Cl)cc1N)C1CCCCC1	-0.2	-15.8	15.8	-7.6	·
Cc1nn(-c2ccc(F)cc2)c(-n2cccc2)c1C(=O)N1CCN(C(=O)c2ccco2)CC1	·	-1.5	1.5	0.6	·
CCOc1ccccc1N(CC(=O)Nc1ccc(S(=O)(=O)N2CCOCC2)cc1)S(=O)(=O)c1ccccc1	-2.5	4.2	-4.2	52.9*	0.3
CC1CC(C)CN(CCCNC(=O)c2ccc3c(c2)N(Cc2ccccc2)C(=O)c2ccccc2S3=O)C1 (stereo not drawn)	-3.2	0.8	-0.8	8.8	·
COc1ccc(OC)c2[nH]c(=O)c(CCNC(=O)c3ccc(S(=O)(=O)N4CCCC4)cc3)cc12	-1.1	-34.1	34.1	-5.9	·
CCCCC(=O)Nc1nnc(SCC(=O)NCC2CCCO2)s1 (stereo not drawn)	-3.2	18.2	-18.2	2.4	·
CCOc1ccc(NC(=O)Cn2nnc(-c3ccccc3NC(=O)c3cccs3)n2)cc1	-1.4	-37.9	37.9	52.1*	5.0
COc1ccc(-n2nc(C(=O)N(C)C)nc2-c2ccccc2)cc1	0.3	-15.0	15.0	-5.2	·
CCCOc1ccc(C(=O)OCCN2CCCCC2)c(O)c1	0.1	21.3	-21.3	-7.8	·
C=CCN(c1ccccc1)S(=O)(=O)c1cccc(C(=O)NC2CCN(Cc3ccccc3)CC2)c1	-0.3	15.5	-15.5	-2.6	·
CC/C(=N\Nc1ccnc2cc(Cl)ccc12)c1ccc(O)cc1	-1.5	-20.4	20.4	-7.7	·
SMILES	CDK5 inh	SR-BI uptake up	SR-BI DiI inh	dFosB act-1	dFosB act-2
COc1ccc(Nc2oc(COc3ccc(Cl)cc3)nc2C#N)cc1	0.4	8.7	-8.7	22.3*	0.9
Cc1ccc2nc(-c3ccc(SCC(=O)Nc4ccc5c(c4)OCCO5)nc3)[nH]c2c1	0.7	·	·	49.7*	-5.4
O=C(/C=C/c1cc2c(cc1Br)OCO2)NCc1ccc(F)cc1	0.1	-26.8	26.8	24.7*	1.4
O=c1[nH]c2cc3c(cc2cc1C(c1nnnn1Cc1ccccc1)N1CCN2CCCC2C1)OCCO3 (stereo not drawn)	1.9	1.4	-1.4	22.2*	-12.3
O=C(NC(=S)Nc1nc(-c2ccccc2)cs1)c1cccnc1	-3.1	-42.1	42.1	1.3	·
Cc1ccccc1OCc1nnc(SCC(=O)Nc2ccc3nc(SCC(=O)Nc4ccccc4)sc3c2)n1C	0.4	-31.9	31.9	19.9*	1.7

Compound activity (PubChem)
